The values that follow come from ChEMBL document CHEMBL3232768, “Structure-activity relationships of β-hydroxyphosphonate nucleoside analogues as cytosolic 5'-nucleotidase II potential inhibitors: synthesis, in vitro evaluation and molecular modeling studies” (Eur J Med Chem, 2014).

The species named for one test is Homo sapiens. In words: Inhibition of recombinant C-terminal His-tagged cN2 N-terminal 30 amino acid deletion mutant (unknown origin) expressed in Escherichia coli BL21 using IMP as substrate at 1 mM after 5 mins by green malachite phosphate assay. In short, it runs like this:
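Enzyme was purified from E. coli BL21 carrying pET24b by His-Trap affinity and then Superdex 75 gel filtration. Final enzyme was 0.1 in 50 mM imidazole pH 6.5, 500 mM NaCl, 10 mM MgCl₂, 1 mM DTT on ice. The reaction was started with 50 IMP plus equimolar Mg²⁺ and run 5 min at 37 °C. Malachite green reagent stopped it; released phosphate was read above 630 nm against a phosphate calibration curve.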

Test [1] in a line: Competitive inhibition of recombinant C-terminal His-tagged cN2 N-terminal 30 amino acid deletion mutant (unknown origin) expressed in Escherichia coli BL21 using IMP as substrate by double reciprocal plot analysis. Also on record: species or system Homo sapiens. In short, it runs like this:
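Kinetic assay with His-Trap and Superdex 75-purified enzyme at 0.1. Buffer was 50 mM imidazole pH 6.5, 500 mM NaCl, 10 mM MgCl₂, 1 mM DTT, with enzyme and substrate freshly prepared in it. Rate constants were measured at IMP from 200 to 3 mM to derive Ki. It was also used for compounds that react with the malachite green colorant.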

Consider `Nc1ccn([C@@H]2O[C@H]([C@H](O)CP(=O)(O)O)[C@H](O)[C@H]2O)c(=O)n1`, for which the inhibition in the test filed under Homo sapiens came out at 48%. For the same molecule, in test [1], the Ki was 8.9 mM.

Take `Nc1ccn([C@@H]2O[C@H]([C@H](O)CP(=O)(O)O)[C@@H](O)[C@@H]2O)c(=O)n1`: in the test filed under Homo sapiens, the inhibition was found to be 80%. Besides, in test [1], the inhibition constant Ki was 0.978 mM. On the same counts, the results for `Nc1ccn([C@@H](CO)O[C@@H](CO)[C@H](O)CP(=O)(O)O)c(=O)n1` are 45% and 4.06 mM.

Take `CCOP(=O)(C[C@@H](O)[C@H]1O[C@@H](n2ccc(N)nc2=O)[C@@H](O)[C@@H]1O)OCC`: the inhibition in the test listed under Homo sapiens worked out at 20%. Consider `Nc1nc(=O)n([C@@H]2O[C@H]([C@H](O)CP(=O)(O)O)[C@@H](O)[C@H]2O)cc1-c1ccccc1`, for which the inhibition in the test filed under Homo sapiens worked out at 60%. The Ki in test [1] worked out at 2.01 mM.

For the molecule `CCOP(=O)(C[C@@H](O)[C@H]1O[C@@H](n2ccc(=O)[nH]c2=O)[C@H](O)[C@@H]1O)OCC`, the inhibition in the test listed under Homo sapiens was determined as 11%.

As for `CCCCC#Cc1cn([C@@H]2O[C@H]([C@H](O)CP(=O)(O)O)[C@@H](O)[C@H]2O)c(=O)[nH]c1=O`, the inhibition in the test listed under Homo sapiens was 45%. `Nc1ccn([C@@H]2O[C@H]([C@H](O)CP(=O)(O)O)[C@@H](O)[C@H]2O)c(=O)n1`: the inhibition in the test listed under Homo sapiens was determined as 85%. Moreover, the Ki in test [1] came out at 1.74 mM. For the molecule `O=c1ccn([C@@H]2O[C@H]([C@H](O)CP(=O)(O)O)[C@H](O)[C@H]2O)c(=O)[nH]1`, the inhibition in the test filed under Homo sapiens amounted to 25%.

`Nc1nc(=O)n([C@@H]2O[C@H]([C@H](O)CP(=O)(O)O)[C@@H](O)[C@H]2O)cc1C#Cc1ccccc1`: in test [1], the Ki was found to be 8.85 mM. On the same count and under the same terms, the value for `CC(C)(C)C#Cc1cn([C@@H]2O[C@H]([C@H](O)CP(=O)(O)O)[C@@H](O)[C@H]2O)c(=O)[nH]c1=O` was 5.94 mM. For `Nc1ccn([C@@H]2O[C@H]([C@@H](O)CP(=O)(O)O)[C@@H](O)[C@H]2O)c(=O)n1`, the inhibition in the test filed under Homo sapiens amounted to 42%. For the molecule `O=c1[nH]c(=O)n([C@@H]2O[C@H]([C@H](O)CP(=O)(O)O)[C@@H](O)[C@H]2O)cc1/C=C/c1ccccc1`, in test [1], the Ki is 3.36 mM. Regarding `O=c1ccn([C@@H]2O[C@H]([C@H](O)CP(=O)(O)O)[C@@H](O)[C@@H]2O)c(=O)[nH]1`, the inhibition in the test filed under Homo sapiens is 25%. In addition, the Ki in test [1] is more than 100 mM.

As for `O=c1ccn([C@@H]2O[C@H]([C@H](O)CP(=O)(O)O)[C@H](O)[C@@H]2O)c(=O)[nH]1`, in the test listed under Homo sapiens, the inhibition was 25%. Moreover, the inhibition constant (Ki) in test [1] is more than 50 mM.

Regarding `CC(C)(C)C#Cc1cn([C@@H]2O[C@H]([C@H](O)CP(=O)(O)O)[C@@H](O)[C@H]2O)c(=O)nc1N`, the inhibition in the test listed under Homo sapiens is 46%. Moreover, the inhibitory constant (Ki) in test [1] came to 7.33 mM. Consider `O=c1[nH]c(=O)n([C@@H]2O[C@H]([C@H](O)CP(=O)(O)O)[C@@H](O)[C@H]2O)cc1C#Cc1ccccc1`, for which the Ki in test [1] was 2.18 mM. Consider `O=c1ccn([C@@H](CO)O[C@@H](CO)[C@H](O)CP(=O)(O)O)c(=O)[nH]1`, for which the inhibition in the test filed under Homo sapiens is 20%.

`O=c1ccn([C@@H]2O[C@H]([C@@H](O)CP(=O)(O)O)[C@@H](O)[C@H]2O)c(=O)[nH]1`: the inhibition in the test listed under Homo sapiens came to 43%.

With `Nc1nc(=O)n([C@@H]2O[C@H]([C@H](O)CP(=O)(O)O)[C@@H](O)[C@H]2O)cc1/C=C/c1ccccc1`, in test [1], the Ki turned out to be 1.14 mM. As to `CCOP(=O)(C[C@@H](O)[C@H](CO)O[C@H](CO)n1ccc(N)nc1=O)OCC`, the inhibition in the test filed under Homo sapiens was 21%.

Take `CCOP(=O)(C[C@@H](O)[C@H]1O[C@@H](n2ccc(=O)[nH]c2=O)[C@H](O)[C@H]1O)OCC`: the inhibition in the test filed under Homo sapiens turned out to be 26%. On the same count and under the same terms, the value for `CCCCC#Cc1cn([C@@H]2O[C@H]([C@H](O)CP(=O)(O)O)[C@@H](O)[C@H]2O)c(=O)nc1N` was 40%; that for `CCOP(=O)(C[C@@H](O)[C@H](CO)O[C@H](CO)n1ccc(=O)[nH]c1=O)OCC` was 10%; that for `O=c1[nH]c(=O)n([C@@H]2O[C@H]([C@H](O)CP(=O)(O)O)[C@@H](O)[C@H]2O)cc1-c1ccccc1` was 24%.

As for `Nc1ccn([C@@H]2O[C@H]([C@H](O)CP(=O)(O)O)[C@H](O)[C@@H]2O)c(=O)n1`, the inhibition in the test listed under Homo sapiens came out at 35%. The Ki in test [1] came to 11.1 mM.

With `O=c1ccn([C@@H]2O[C@H]([C@H](O)CP(=O)(O)O)[C@@H](O)[C@H]2O)c(=O)[nH]1`, the inhibition in the test listed under Homo sapiens amounted to 72%. The Ki in test [1] is 2.08 mM. As to `CCOP(=O)(C[C@@H](O)[C@H]1O[C@@H](n2ccc(=O)[nH]c2=O)[C@@H](O)[C@@H]1O)OCC`, the inhibition in the test filed under Homo sapiens was 2%. As to `CCOP(=O)(C[C@@H](O)[C@H]1O[C@@H](n2ccc(N)nc2=O)[C@H](O)[C@@H]1O)OCC`, in the test listed under Homo sapiens, the inhibition was determined as 18%.
